Measurements as given in paper PMC4805660 (Theranostics, 2016).
Structures can show the parent of a compound that is named as a salt.

Experiments:
Type in all cases: in vivo, NMRI nu/nu mice
MPC-mCherry tumors [1] = assay: Renal; details: for DAred, reduction of renal dopamine excretion [14-28 days pci] / NEred, reduction of renal norepinephrine excretion [14-28 days pci] / NMNred, reduction of renal normetanephrine excretion [14-28 days pci]: doxorubicin 6.9 µmol/kg, AN-238 0.2 µmol/kg, [^177Lu]Lu-DOTATATE 80 MBq/animal, urine LC-MS/MS, compared to control, mean ± SEM
MPC-mCherry tumors [2] = assay: ^177Lu activity in MPC-mCherry tumors after treatment, monitored by PLI; details: not decay-corrected, 80 MBq/animal
Summary of the method: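 Radioligand was made by heating [177Lu]LuCl3 (pH 5.2, NH4OAc) with 14 nmol peptide at 90 °C for 20 min, giving >97% HPLC radiochemical purity. 80 MBq (1.2 nmol)/mouse was given by tail vein in Infesol 15 from 15 days pci. Tumour ROIs were thresholded on mCherry/reference fluorescence (signal/background 2). PLI signal was expressed as effective and decay-corrected 177Lu activity.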

[3] = Body weight monitoring in treated mice; details: doxorubicin 6.9 µmol/kg, AN-238 0.2 µmol/kg, [^177Lu]Lu-DOTATATE 80 MBq/animal
Summary of the method: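 Mice carrying growing MPC-mCherry tumours (5 ± 3 mm diameter) were grouped by similar mean tumour volume and randomly assigned to control or therapy; treatment began 15 days pci. Test compounds in Infesol 15 given via tail vein at 0.3 mL/30 g body weight. Three independent experiments followed an identical protocol, with data pooled.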

Compound | fold more effective in reducing overall renal monoamine excretion compared to doxorubicin and AN-238 (MPC-mCherry tumors [1]; 14-28 days pci) [fold] | DAred, reduction of renal dopamine excretion [14-28 days pci] (MPC-mCherry tumors [1]) [%] | NEred, reduction of renal norepinephrine excretion [14-28 days pci] (MPC-mCherry tumors [1]) [%] | NMNred, reduction of renal normetanephrine excretion [14-28 days pci] (MPC-mCherry tumors [1]) [%] | half-life of effective ^177Lu activity in tumors (MPC-mCherry tumors [2]) [h] | body weight change after treatment [3]
[^177Lu]Lu-DOTA-(Tyr^3)octreotate [[^177Lu]Lu-DOTATATE] | 2 | 97.2 ± 0.9 | 99.6 ± 1.9 | 100 ± 0.7 | 48 | 
COc1cccc2c1C(=O)c1c(O)c3c(c(O)c1C2=O)C[C@@](O)(C(=O)CO)C[C@@H]3O[C@H]1C[C@H](N)[C@H](O)[C@H](C)O1 [doxorubicin, doxorubicin hydrochloride] |  | 31.5 ± 11.3 | 74.8 ± 7.5 | 77.3 ± 5.1 |  | tended to decrease immediately
